# Test results reported in PMC4493896 (Journal of Medicinal Chemistry, 2015).
# What was measured:
# [1] = test system: CREB-mediated gene transcription; test: CREB Renilla luciferase; format: cell-based; details: HEK 293T cells
# [2] = test system: A549, MCF-7, MDA-MB-231, MDA-MB-468 cells; test: MTT assay, statements across the cancer cell line panel; format: cell-based; details: 72 h
# Summary of the method: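 Cells in DMEM with nonessential amino acids and 10% FBS (37 °C, 5% CO2) attached overnight, then took test compound at a range of concentrations up to 100 μM for 72 h. MTT (0.5 mg/mL in complete medium) was added for 3 h at 37 °C, formazan dissolved in DMSO, A570 read. Growth = 100×(At−A0)/(Ac−A0), with time-0 and medium-treated controls.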
# cancer and normal cells = details: same assay conditions; cited from earlier work
# Nurr1/NR4A2 mRNA = test: qRT-PCR of endogenous CREB target gene in HEK 293T cells; format: cell-based; details: forskolin 10 μM
structure (smiles),measurement,setting,value
"Cl.NCCCOc1cc2ccccc2cc1C(=O)NCCCOc1cc2ccccc2cc1C(=O)Nc1ccc(Cl)cc1 [Compound 3b, 3-(3-Aminopropoxy)-N-(3-((3-((4-chlorophenyl)carbamoyl)naphthalen-2-yl)oxy)propyl)-2-naphthamide Hydrochloride]",decrease of CREB inhibition activity in comparison to 3a,[1],about 2 fold
"Cl.O=C(NCCCOc1cc2ccccc2cc1C(=O)Nc1ccc(Cl)cc1O)c1cc2ccccc2cc1OCCCN1CCOCC1 [Compound 3e, N-(4-Chloro-2-hydroxyphenyl)-3-(3-(3-(3-morpholinopropoxy)-2-naphthamido)propoxy)-2-naphthamide Hydrochloride]",growth inhibition activity in the other three cancer cell lines,"[2]; A549, MCF-7, MDA-MB-231, MTT",no activity
"O=C(NCCCOc1cc2ccccc2cc1C(=O)Nc1ccc(Cl)cc1O)c1cc2ccccc2cc1OCCCO [Compound 3g, N-(4-Chloro-2-hydroxyphenyl)-3-(3-(3-(3-hydroxypropoxy)-2-naphthamido)propoxy)-2-naphthamide]",GI50,"[2]; read-out: GI50 values, range over all four cancer cell lines",10.2 to 82.7 µM
COc1cccc2c1C(=O)c1c(O)c3c(c(O)c1C2=O)C[C@@](O)(C(=O)CO)C[C@@H]3O[C@H]1C[C@H](N)[C@H](O)[C@H](C)O1 [doxorubicin],differential toxicity between cancer and normal cells,cancer and normal cells,did not show differential toxicity
C=C[C@@]1(C)CC(=O)[C@]2(O)[C@@]3(C)[C@@H](O)CCC(C)(C)[C@@H]3[C@H](O)[C@H](OC(C)=O)[C@@]2(C)O1 [forskolin],stimulation of Nurr1/NR4A2 level,Nurr1/NR4A2 mRNA,~31 fold
